Source: PubChem (Broad Institute)
Most compounds without a hit are left out; they make up all but 4.3% or so of the library.
ALR H2O2 inh – inhibitors of human ALR sulfhydryl oxidase, primary screen, biochemical, H2O2 detection, HRP-luminol luminescence, single point; FAD-linked sulfhydryl oxidase ALR (Homo sapiens), P55789; purified ALR, DTT oxidation; inhibition, % (no concentration beside the values); 3.8% of 290,000 active;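 active means mean replicate inhibition above about 79%, with every replicate also reaching it, limit read from the data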
Target sequence (P55789 whole entry, looked up): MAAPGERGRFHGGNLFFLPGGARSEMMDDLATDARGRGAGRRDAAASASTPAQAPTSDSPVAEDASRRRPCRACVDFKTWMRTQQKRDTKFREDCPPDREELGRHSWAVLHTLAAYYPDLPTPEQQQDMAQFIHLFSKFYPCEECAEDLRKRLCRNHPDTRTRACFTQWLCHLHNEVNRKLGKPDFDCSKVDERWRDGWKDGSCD
CAL PDZ FP-1 – CAL PDZ peptide-binding inhibitors, primary screen, biochemical, fluorescence polarization, Cer-tagged CAL PDZ, HTS; Golgi-associated PDZ and coiled-coil motif-containing protein (Homo sapiens), Q9HD26; purified CAL PDZ, TMR-peptide fluorescence polarization, 1 h; inhibition, % at 20 µM; 0.02% of 330,000 active; AID 504414, 2011;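 active means highest replicate inhibition of at least 40%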
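Material – purified CerCALP PDZ construct · Detection – FP readout, S and P plane fluorescence · Measure – percent inhibition from loss of millipolarization · Controls – unlabelled peptide for full inhibition, DMSO wells as neutral · Probe or stimulus – TMR-labelled reporter peptide T*-PRC34 bound in PDZ groove · Times – 1 h at RT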
Dyrk1A ADPGlo – rat Dyrk1A kinase inhibitors, primary screen, biochemical, single point, plate reader | Dual specificity tyrosine-phosphorylation-regulated kinase 1A (Rattus norvegicus), Q63470 | ADP-Glo luminescence, NFATc1 peptide | inhibition, % at 12.5 µM | 0.43% of 310,000 active | AID 504441, 2011; in the data active means inhibition above about 50%
Rtt109 Vps75 – inhibitors of C. albicans Rtt109/Vps75 HAT, primary screen, biochemical, ThioGlo CoA-SH fluorescence, plate reader. Histone acetyltransferase RTT109 (Candida albicans (strain SC5314 / ATCC MYA-2876)), …. purified Rtt109/Vps75, 4 h. inhibition, % at 34.9 µM. 0.16% of 330,000 active. AID 540336, 2011;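 active means inhibition of at least 50% in every replicate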
Target sequence (Q5AAJ8 whole entry, looked up): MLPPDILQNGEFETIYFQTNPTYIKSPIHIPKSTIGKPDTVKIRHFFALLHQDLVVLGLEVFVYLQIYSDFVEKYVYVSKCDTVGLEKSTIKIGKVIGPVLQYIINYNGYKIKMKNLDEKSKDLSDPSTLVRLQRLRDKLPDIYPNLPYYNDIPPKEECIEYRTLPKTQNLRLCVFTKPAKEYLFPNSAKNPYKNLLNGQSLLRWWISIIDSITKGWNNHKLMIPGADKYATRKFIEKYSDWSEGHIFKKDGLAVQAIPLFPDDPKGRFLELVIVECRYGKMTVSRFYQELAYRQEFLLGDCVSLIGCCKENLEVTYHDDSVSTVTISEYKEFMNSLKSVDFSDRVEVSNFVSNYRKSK
CAL PDZ FP-2 – untagged CAL PDZ binding inhibitors, primary screen, biochemical, fluorescence polarization, HTS; 0.92% of 300,000 active; inhibition, % at 24.9 µM; purified CAL PDZ, TMR-peptide fluorescence polarization, 1 h;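 active means mean inhibition of at least 30% with at least half of replicates also reaching 30%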
Of the large screens only hits and unclear results are named; the others gave an inactive call.

O=C(O)CCCc1ccc(N(CCCl)CCCl)cc1	ALR H2O2 inh 99
CC1=NCCc2c1[nH]c1ccccc21	none (no result: Dyrk1A ADPGlo)
COc1ccc2c(c1OC)C(=O)OC2c1c(O)n(C2CCCCC2)c(=O)[nH]c1=O (centres undefined)	ALR H2O2 inh 96
CC1=NN(c2ccccc2)C(=O)C1/C=C1/C(=O)NC(=O)N(c2cc(C)cc(C)c2)C1=O (centres undefined)	ALR H2O2 inh 87
CCN1CCN(c2ccc(N)cc2C)CC1	ALR H2O2 inh 99
C[n+]1c(-c2ccccc2)c2cc(N)ccc2c2ccc(N)cc21	ALR H2O2 inh 99
Cn1c(O)c(C(=Nc2ccccc2)SCc2ccc(Cl)cc2)c(=O)n(C)c1=O	ALR H2O2 inh 98 (no result: CAL PDZ FP-2)
CCNc1cc(N2CCNCC2)ccc1[N+](=O)[O-]	none (no result: CAL PDZ FP-1, Dyrk1A ADPGlo, Rtt109 Vps75, CAL PDZ FP-2)
CCOc1ccc(N2C(=O)/C(=C/c3ccco3)C(=O)NC2=S)cc1	ALR H2O2 inh 98
Fc1ccc(Cn2nnnc2C(c2ccc(F)cc2)N2CC=C(c3ccc(F)cc3)CC2)cc1 (centres undefined)	none (no result: Rtt109 Vps75)
O=c1c2ccccc2[nH]c(=S)n1-c1cccnc1	none (no result: CAL PDZ FP-1, Dyrk1A ADPGlo, Rtt109 Vps75, CAL PDZ FP-2)
Cc1ccc(CN2CCSc3ccc(C(=O)N4CCC5(CC4)OCCO5)cc32)cc1	ALR H2O2 inh 80 (no result: Dyrk1A ADPGlo)
CCN1CCN(c2ccc(NC(C)=O)cc2Cl)CC1	none
CN1CCCN(C(=O)COc2cccc(C(F)(F)F)c2)CC1	none
CCOP(=O)(C#Cc1ccccc1)C(O)c1ccc(Br)cc1 (centres undefined)	none (no result: CAL PDZ FP-2)
CC/C(=N\Nc1ccccc1)c1c(O)n(-c2ccc(OC)cc2)c(=O)[nH]c1=O	ALR H2O2 inh 99
Cc1nn(CC(C)C)c(Cl)c1C(=O)NC1CCC(C)CC1 (centres undefined)	none
Cc1ccccc1-n1c(-c2ccoc2)nc2ccccc2c1=O	none
COc1ccc(CNCCc2c(C)[nH]c3ccc(OC(F)(F)F)cc23)c(OC)c1	none (no result: CAL PDZ FP-1)
CN(C)C1=NC(N(C)C)=NP(N(C)C)(N(C)C)=N1	CAL PDZ FP-2 35
CCN(CC)C(=O)c1ccc(NC(=O)CCCSc2ccccc2)cc1	CAL PDZ FP-2 80
CCCc1c(C)nc(SCC(=O)C(C)(C)C)nc1OC(=O)N(C)C	none (no result: CAL PDZ FP-2)
Cc1[nH]c2ccccc2c1/C=N/O	ALR H2O2 inh 96
COc1cccc(CN2CCNCC2)c1OC	CAL PDZ FP-2 90
Cn1cnc([N+](=O)[O-])c1Sc1ccc([N+](=O)[O-])cc1	ALR H2O2 inh 97 (no result: CAL PDZ FP-2)
Cn1ncnc2c(=O)n(C)c(=O)nc1-2	Dyrk1A ADPGlo 68
Cn1c(O)c(C(=N)COc2ccccc2)c(=O)n(C)c1=O	none (no result: CAL PDZ FP-1)
O=C(c1ccc2c(c1)N(Cc1ccc(F)cc1)CCS2)N1CCC2(CC1)OCCO2	ALR H2O2 inh 82 (no result: Dyrk1A ADPGlo)
CCc1ccc(N2C(=O)NC(=O)/C(=C\C=C\c3ccco3)C2=O)cc1	ALR H2O2 inh 98
Nc1ccccc1Cl	none (no result: Dyrk1A ADPGlo)
CCOP(=O)(OCC)C(O)c1ccc(OC)c(OC)c1 (centres undefined)	ALR H2O2 inh 99
Nc1ccc2ccc3cccc[n+]3c2c1	none
CCN(CC)C(=O)c1ccc2c(c1)C1C(Cl)C(Sc3ccccc3[N+](=O)[O-])CC1C(C(=O)O)N2 (centres undefined)	ALR H2O2 inh 97 (no result: Rtt109 Vps75)
CN1C(C(=O)N2CCC3(CC2)OCCO3)=CC(c2ccc(F)cc2)=NS1(=O)=O	none
COC(=O)CSC1=NP(=S)(SCC(=O)OC)N2CCCC2=C1C#N (centres undefined)	ALR H2O2 inh 98 (no result: CAL PDZ FP-2)
CCC(=NCCO)c1c(O)n(-c2ccccc2)c(=O)[nH]c1=O	none
CC1=NN(c2ccccc2)C(=O)C1/C=C1\C(=O)NC(=O)N(c2cc(C)cc(C)c2)C1=O (centres undefined)	none
CC(NC(=O)Cc1cccc2ccccc12)C(=O)N1CCC(=O)CC1 (centres undefined)	CAL PDZ FP-2 47
NNC(=O)c1ccc(O)cc1	ALR H2O2 inh 95
CCOC(=O)[C@@]12C(=O)C(=O)N[C@]1(c1ccccc1)C1OCCCC12 (some centres undefined)	none
CC12CN3CN(C1)CC(C)(C3)C2=NO	none
O=C(NC1(C(F)(F)F)Oc2ccccc2O1)N1CCC2(CC1)OCCO2	none
CC1CC(C)OP(=O)(OCCC#N)O1 (centres undefined)	none (no result: ALR H2O2 inh, CAL PDZ FP-2)
CC(=O)Nc1ccccc1C(=O)OCc1ccc(F)cc1	none
Cc1cc(C)cc(N2C(=O)NC(=O)/C(=C\C=C\c3ccco3)C2=O)c1	ALR H2O2 inh 96
CCOP(=O)(C#CC(C)(C)C)C(O)(c1ccccc1)C(F)(F)F (centres undefined)	none
COc1cc2occc2c2oc(=O)ccc12	none
CCN(CC)c1ccc(/C=C2\C(=O)NC(=O)N(Cc3ccco3)C2=O)cc1	none (no result: ALR H2O2 inh)
CCC(=NCc1cccnc1)c1c(O)n(-c2ccc(Cl)cc2)c(=O)[nH]c1=O	none (no result: ALR H2O2 inh)
CCN1CCN(c2ccc(N)cc2)CC1	ALR H2O2 inh 94
c1ccc(CCN2CCC(N3CCN(c4ccccc4)CC3)CC2)cc1	ALR H2O2 inh 99 (no result: CAL PDZ FP-1)
O=C(O)Cn1cc(/C=C2\C(=O)NC(=O)N(Cc3ccco3)C2=O)c2ccccc21	ALR H2O2 inh 98
O=C1NC(=O)C(C(CC(=O)c2ccccc2)c2ccccc2)C(=O)N1 (centres undefined)	none
CN1CCN(c2ccc(N)cc2)CC1	ALR H2O2 inh 99
COc1cc2c3c(c1OC)Oc1ccc(cc1)C[C@H]1c4c(cc(OC)c(OC)c4Oc4ccc(cc4)C[C@@H]3N(C)CC2)CCN1C	none (no result: ALR H2O2 inh)
CN1CCc2cc(O)cc3c2[C@H]1Cc1ccc(O)c(O)c1-3	ALR H2O2 inh 99
Cc1c(C)c2ccc(OCC(=O)N3CCC(C(=O)O)(c4ccccc4)CC3)cc2oc1=O	CAL PDZ FP-2 41
N[C@@H](Cc1ccc(N(CCCl)CCCl)cc1)C(=O)O	none
N=C1c2ccccc2CN1NC(=O)c1ccccc1	Rtt109 Vps75 51
CCCN1CCc2cc(O)cc3c2[C@H]1Cc1ccc(O)c(O)c1-3	ALR H2O2 inh 99
CCN(CC)P(=S)(c1c(C)nc2ccccn12)c1c(C)nc2ccccn12	none
O=C(NC1(C(F)(F)F)Oc2ccc(Cl)cc2O1)N1CCC2(CC1)OCCO2 (centres undefined)	ALR H2O2 inh 99
Cc1cccc(NC(=O)C(C)N2CC=C(c3ccccc3)CC2)c1 (centres undefined)	none
